Results collected from several papers.
Protocols differ between the studies behind these lines.
Target: BMP-2-inducible protein kinase (BMP2K, Homo sapiens, UniProt Q9NSY1)

COc1cc(-c2cn(C3CCc4c(F)cccc4N(CC(F)(F)F)C3=O)nn2)ccc1-n1cnc(C)c1 (stereo not shown)  remaining binding (cell-free assay, competition with immobilised ligand; 1 µM): 100%
O=C(Nc1c[nH]nc1C(=O)NC1CCNCC1)c1cc(F)cc(F)c1  remaining binding (binding, competition with immobilised ligand; 1 µM): 53%
C[C@@H](c1ccc(-n2cnc3c(N)ncnc32)cc1)N1CCc2nn(C)c(Cc3ccccc3)c2C1=O  remaining binding (binding, competition with immobilised ligand; 0.1 µM): 84%
C[C@H]1CCN(c2nccc(-c3cnn4ncccc34)n2)C1  remaining binding (binding; 1 µM): 83%
O=C(N1CCS(=O)(=O)CC1)N1C[C@H](c2ccc(OC(F)(F)F)cc2)C[C@H](c2nc(C3CC3)no2)C1  remaining binding (cell-free assay, competition with immobilised ligand; 1 µM): 97%
F[C@@H]1CCN(c2nccc(-c3cnn4ncccc34)n2)C1  remaining binding (binding; 1 µM): 100%
CNC(=O)c1ccc(Nc2ncc(C(F)(F)F)c(NCc3nccnc3N(C)S(C)(=O)=O)n2)cc1  remaining binding (cell-free assay, competition with immobilised ligand; 0.1 µM): 81%
Cc1cnn2ncc(-c3ccnc(N(C)C)n3)c2c1  remaining binding (binding; 1 µM): 80%
O=C1NC(c2ccccn2)Sc2ccccc21 (stereo not shown)  remaining binding (cell-free assay, competition with immobilised ligand; 1 µM): 88%
O=C(NCCCN1CCOCC1)c1ccc(Nc2nccc(-c3cc4ccccc4s3)n2)cc1  remaining binding (binding, competition with immobilised ligand; 1 µM): 0.7%
Cc1c(C(=O)O)cc(-c2ccc(C3CCNCC3)cc2)c2ccc(-c3ccc(C(F)(F)F)cc3)cc12  remaining binding (binding, competition with immobilised ligand; 1 µM): 83%
Cc1cnc(Nc2ccc(C(=O)N3CCC(N4CCCC4)CC3)cc2)nc1-c1cc2ccccc2s1  remaining binding (binding, competition with immobilised ligand; 1 µM): 0.2%
CN(c1nccc(-c2cnn3ncccc23)n1)C1CC1  remaining binding (binding; 1 µM): 100%
COc1cnc(Nc2cccc(S(N)(=O)=O)c2)nc1N1CCN(c2ccccc2)CC1  remaining binding (binding, competition with immobilised ligand; 1 µM): 57%
C=CC(=O)N1CCC(C(=O)NCC(=O)N2CCN(c3nc(-c4cnc(N)nc4C(F)F)nc(N4CCOCC4)n3)CC2)CC1  remaining binding (binding, competition with immobilised ligand; 1 µM): 94%
FC(F)(F)c1ccc2c(c1)nc(-c1cccnc1)n2C1CC1  remaining binding (cell-free assay, competition with immobilised ligand; 1 µM): 100%
N[C@H]1CCN(c2nccc(-c3cnn4ncccc34)n2)C1  remaining binding (binding; 1 µM): 88%
FC(F)(F)Oc1cccc(-c2cnc3ccc(-c4ccncc4)nn23)c1  remaining binding (binding, competition with immobilised ligand; 5 µM): 8.3%
c1cncc(-c2cccc(Nc3nccc(NC4CCCCC4)n3)c2)c1  remaining binding (binding, competition with immobilised ligand; 10 µM): 21%
O=C(c1ccc(Nc2nccc(-c3cc4ccccc4s3)n2)cc1)N1CCC(N2CCCC2)CC1  remaining binding (binding, competition with immobilised ligand; 1 µM): 0.5%
Cc1cc(NC(=O)c2cccc(S(F)(F)(F)(F)F)c2)cc(-n2ccn3nc(-c4cccnc4)cc23)c1  remaining binding (cell-free assay, competition with immobilised ligand; 1 µM): 65.9%
c1cnn2ncc(-c3ccnc(N4CCC45COC5)n3)c2c1  remaining binding (binding; 1 µM): 61%
